# Source: PubChem BioAssay (Broad Institute)
# CaV13 FRET inh – Disruptors of the CACNA1D IQ motif to Ca2+-dependent inactivation inhibitor domain association, primary screening, Förster resonance energy transfer in intact living …. HEK cells, CFP/YFP FRET ICDI-IQ, plate reader, 10 min; percent FRET-ratio fall versus neutral wells. 340,000 compounds, 0.098% hits. AID 743397. inhibition, % at 12.3 µM;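 active = mean replicate inhibition of at least 30% and at least 1% of replicates passing that level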;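 note: 0% = median of the neutral control wells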
# rRNA inh HTS – reduced GFP signal of wild-type E. coli, primary screen, bacterial rRNA inhibitor project, GFP/RFP fluorescence, OD600, single point; E. coli WT GFP vs humanized-ribosome RFP mutants, 24 h; active compounds read low; DMSO median 0, no signal -100; GFP signal change (wild-type ribosome), % (no concentration beside the values); 350,000 compounds, 1.6% hits;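 active = significant combined selectivity score with lowered wild-type GFP, culture density cut under 30%, mutant RFP and density less affected; inactive = any of these conditions unmet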
# F508del corr – F508del CFTR correction, initial screen, CFBE line, single point | CFBE cells, YFP halide quenching; stimulated with forskolin plus potentiator P3; % fluorescence drop versus neutral controls | activity (quench increase), % at 7.58 µM | 350,000 compounds, 0.36% hits | AID 720511, 2013;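 active = mean added fluorescence quench of at least 8% versus neutral control, with both replicates also reaching 8%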;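 note: cells transiently co-express mutant CFTR-F508del with the halide-sensitive YFP; corrector assay measuring rescue of mutant channel to the surface after 24 h compound exposure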
# Cneo AK release – Cryptococcus neoformans cell lysis inducers, primary screen, AK release luminescence, single concentration. C. neoformans lysis, adenylate kinase release luminescence, 4 h; normalised: neutral wells 0, clomiphene wells 100. lysis activity, % at 15 µM. 360,000 compounds, 0.2% hits. AID 651654, 2012;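 active = mean lysis activity across replicates of at least 80%, whatever share of replicates individually reach that level; inactive = mean lysis activity below 80%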
#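 Material – Cryptococcus neoformans yeast cells · Quantity – 5 × 10^6 yeast cells/mL · Buffer or medium – YPD medium · Compound – single dose · Timing – 4 h static compound exposure, 37 °C, read 1 h post-reagent · Signal – adenylate kinase release luminescence · Read-out basis – lysis from increased AK signal · Benchmarks – Clomiphene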
# Starred values were filed as active, the others as inactive; . = not tested or not shown; + = active, no number. This is a sample that favours compounds with a hit; in the whole collection about 1.7% have one here.
SMILES,CaV13 FRET inh,rRNA inh HTS,F508del corr,Cneo AK release
COc1ccc([C@@H](OC(=O)Nc2ccc(SC)cc2)[C@@H](CCO)OC)cc1O,.,.,-1,-9
CC1=Nc2cc(C(=O)NCC3CCCO3)ccc2Sc2ccc(Br)cc21 (stereo not drawn),-4,-22*,13*,0
Cc1cccc(C)c1OCc1n[nH]c(=S)n1-c1ccccc1,-3,-29*,-1,4
COc1ccc(S(=O)(=O)N[C@H]2C=C[C@@H](CC(=O)NCCc3ccncc3)O[C@@H]2CO)cc1,.,-2,-1,0
CC1Sc2ccc(C(=O)Nc3ccccc3OC(F)F)cc2NC1=O (stereo not drawn),-5,-20*,-3,.
O=C(C[C@H]1CC[C@H]2[C@@H](COC[C@H](O)CN2Cc2cccc(Cl)c2)O1)Nc1nccs1,.,-3,-3,115*
Cc1cccc(S(=O)(=O)N2CC[C@@H]3[C@H]2c2cc(C4=CCCCC4)ccc2N[C@@H]3CO)c1,.,-5,1,-18
C[C@H]1CCCCO[C@@H](CN(C)Cc2ccc(C(F)(F)F)cc2)[C@@H](C)CN([C@@H](C)CO)C(=O)c2cc(NC(=O)C3CCCCC3)ccc2O1,.,-3,0,1
Cc1nn2c(NCCN3CCOCC3)c3c(nc2c1-c1ccccc1)CCCC3,-13,-34*,-5,-4
Cc1noc(NS(=O)(=O)c2ccc(NC(=O)c3ccc(N(C)C)cc3)cc2)c1C,-6,-3,-9,3
CN1C(=O)c2cc(NC(=O)c3cncs3)ccc2OC[C@H]2O[C@@H](CC(=O)Nc3ccccc3F)CC[C@@H]21,.,.,-1,.
CC(C)c1cn(CC[C@H]2CC[C@@H](NC(=O)C3CCCC3)[C@H](CO)O2)nn1,.,2,0,-1
COc1ccc(C(NC(=O)C2CCN(CCOc3ccc(Cl)cc3Cl)CC2)c2ccccc2C)cn1 (stereo not drawn),-13,-29*,-1,6
C[C@@H]1CN([C@H](C)CO)S(=O)(=O)c2ccc(-c3ccc(C#N)cc3)cc2O[C@H]1CN(C)Cc1cccc(F)c1,.,-8,8.1*,1
CNNC(=S)NC1CC2CC1C1C=CCC21 (stereo not drawn),41*,.,-1,6
CN1C(=O)c2cc(NC(=O)c3ccccc3)ccc2OC[C@@H]2O[C@H](CC(=O)O)CC[C@@H]21,.,-1,1,7
C[C@@H]1CN([C@@H](C)CO)C(=O)c2cc(NC(=O)Nc3cccc4ccccc34)ccc2O[C@@H](C)CCCCO[C@@H]1CN(C)C(=O)CCCN(C)C,.,2,-1,1
OCC1CCCN(C(=S)Nc2ccc(Nc3ccccc3)cc2)C1 (stereo not drawn),11,-27*,2,-8
COc1ccc2c3c(n(C)c2c1)[C@@H](CO)N(C(=O)C1CCOCC1)CC31CN(C(=O)Nc2cccc(F)c2)C1,.,1,.,.
O=C(C[C@@H]1CC[C@@H]2[C@H](COC[C@H](O)CN2Cc2ccc(Cl)cc2)O1)NCc1cccc(F)c1,.,-7,6,2
CO[C@H]1CN(C)C(=O)c2ccc(NC(=O)C3CCC3)cc2OC[C@@H](C)N(Cc2nccs2)C[C@@H]1C,.,-3,2,-2
CCc1nnc(NS(=O)(=O)c2ccc(NC(=S)NC(=O)/C=C/c3ccccc3)cc2)s1,-6,-37*,0,.
O=C(COc1ccccc1Cl)NC(=S)N1CCc2ccccc21,-7,-52*,2,.
COCC(=O)N(C)C[C@H]1Oc2ncc(-c3ccccc3F)cc2C(=O)N([C@@H](C)CO)C[C@H]1C,.,3,-3,87*
C[C@H](CO)N1C[C@H](C)[C@@H](CN(C)S(=O)(=O)c2ccccc2)Oc2cc(C#Cc3ccncc3)ccc2S1(=O)=O,.,-7,0,2
SMILES,CaV13 FRET inh,rRNA inh HTS,F508del corr,Cneo AK release
CCOC(=O)Cc1csc(NC(=O)Nc2cccc(OC)c2)n1,-5,-29*,.,-3
O=C(Nc1cccc(C(=O)O)c1)/C(=C\C=C\c1ccccc1)NC(=O)c1ccccc1,-16,-19*,2,.
C=CCOc1c(Br)cc(/C=C2/NC(=S)N(C(C)=O)C2=O)cc1OC,-3,-55,0,.
C[C@H](CO)N1C[C@H](C)[C@H](CN(C)Cc2ccc(Cl)c(Cl)c2)Oc2ccc(NC(=O)CCN3CCOCC3)cc2CC1=O,.,-3,-1,0
COCC(=O)Nc1ccc2c(c1)C(=O)N(C)C[C@H](OC)[C@@H](C)CN(C(=O)c1ccccc1)[C@@H](C)CO2,.,1,1,95*
O=C(NNc1nc2ccccc2s1)c1ccccc1F,-8,-41*,-2,6
O=C(CN1CCCc2ccccc21)N/N=C/c1ccc(O)cc1O,-5,-15*,.,0
